From ChEMBL document CHEMBL1909509, “Mepyramine-JNJ7777120-hybrid compounds show high affinity to hH(1)R, but low affinity to hH(4)R” (Bioorg Med Chem Lett, 2011)
Active and inactive are the calls of the source. No cut-off for these calls is given here.

How the values were obtained:
Histamine H4 receptor [1] = target: T1, Histamine H4 receptor (Homo sapiens, UniProt Q9H3N8); test: Displacement of [3H]histamine from human H4R expressed in Sf9 cells co-expressing RGS19, Galphai2 and Gbeta1gamma2 after 60 mins by liquid scintillation counting
Histamine H1 receptor [2] = target: Histamine H1 receptor (Homo sapiens, UniProt P35367); test: biochemical; type: cell-based, Sf9
Chain of Histamine H1 receptor (Homo sapiens, UniProt P35367) (P35367 whole entry): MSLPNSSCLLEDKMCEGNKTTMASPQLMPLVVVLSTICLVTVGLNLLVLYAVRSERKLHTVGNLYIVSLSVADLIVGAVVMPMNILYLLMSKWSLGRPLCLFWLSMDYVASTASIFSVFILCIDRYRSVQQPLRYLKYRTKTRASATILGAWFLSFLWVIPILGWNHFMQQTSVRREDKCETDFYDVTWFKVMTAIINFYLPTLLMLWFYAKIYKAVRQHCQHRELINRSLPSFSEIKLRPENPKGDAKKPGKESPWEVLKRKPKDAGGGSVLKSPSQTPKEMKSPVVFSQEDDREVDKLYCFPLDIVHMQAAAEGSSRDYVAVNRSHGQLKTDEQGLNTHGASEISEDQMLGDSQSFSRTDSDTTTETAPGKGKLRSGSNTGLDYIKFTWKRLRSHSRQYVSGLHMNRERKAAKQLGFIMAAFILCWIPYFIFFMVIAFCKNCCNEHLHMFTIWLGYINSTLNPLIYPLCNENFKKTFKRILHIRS

[3] = target: Histamine H1 receptor (Cavia porcellus) (UniProt P31389); test: Partial agonist activity at H1R in guinea pig ileum assessed as inhibition of histamine-induced muscle contraction after 15 mins; type: functional, tissue-based
Chain of Histamine H1 receptor (Cavia porcellus) (P31389 whole entry): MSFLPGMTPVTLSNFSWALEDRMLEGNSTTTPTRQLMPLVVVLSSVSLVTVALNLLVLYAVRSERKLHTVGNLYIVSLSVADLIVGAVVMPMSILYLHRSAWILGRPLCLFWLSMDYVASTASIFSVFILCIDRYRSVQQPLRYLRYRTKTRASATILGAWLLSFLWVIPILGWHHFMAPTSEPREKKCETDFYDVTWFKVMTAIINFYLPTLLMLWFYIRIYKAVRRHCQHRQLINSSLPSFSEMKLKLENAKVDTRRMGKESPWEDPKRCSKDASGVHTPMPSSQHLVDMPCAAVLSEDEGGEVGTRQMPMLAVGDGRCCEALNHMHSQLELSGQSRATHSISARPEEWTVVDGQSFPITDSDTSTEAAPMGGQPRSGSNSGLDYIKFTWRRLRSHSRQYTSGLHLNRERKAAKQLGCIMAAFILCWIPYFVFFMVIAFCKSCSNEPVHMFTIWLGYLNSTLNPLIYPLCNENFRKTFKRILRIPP
In short: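 Isolated guinea-pig ileum, contraction induced by histamine; test ligand incubated 15 min before the histamine response.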

Histamine H1 receptor [4] = target: Histamine H1 receptor (Cavia porcellus, UniProt P31389); test: Antagonist activity at H1R in guinea pig ileum assessed as inhibition of histamine-induced muscle contraction after 15 mins; type: functional, tissue-based; details: read-out: pA2 (converted)
Chain of Histamine H1 receptor (Cavia porcellus, UniProt P31389) (P31389 whole entry): as above

Histamine H4 receptor [5] = target: T1, Histamine H4 receptor; test: Partial agonist activity at human H4R expressed in Sf9 cells co-expressing RGS19, Galphai2 and Gbeta1gamma2 assessed as stimulation of [35S]GTPgammaS binding relative to histamine; type: functional
Histamine H4 receptor [6] = target: T1, Histamine H4 receptor; test: Partial agonist activity at human H4R expressed in Sf9 cells co-expressing RGS19, Galphai2 and Gbeta1gamma2 assessed as stimulation of [35S]GTPgammaS binding; type: functional
Histamine H4 receptor [7] = target: T1, Histamine H4 receptor; test: Inverse agonist activity at human H4R expressed in Sf9 cells co-expressing RGS19, Galphai2 and Gbeta1gamma2 assessed as […] of [35S]GTPgammaS binding relative to histamine; type: functional
Histamine H4 receptor [8] = target: T1, Histamine H4 receptor; test: Inverse agonist activity at human H4R expressed in Sf9 cells co-expressing RGS19, Galphai2 and Gbeta1gamma2 assessed as […] of [35S]GTPgammaS binding; type: functional

Ki (Histamine H4 receptor [1]) | Ki (Histamine H1 receptor [2]) | inhibition [3] | Kb (Histamine H1 receptor [4]) | Emax (Histamine H4 receptor [5]) | EC50 (Histamine H4 receptor [6]) | Emax (Histamine H4 receptor [7]) | EC50 (Histamine H4 receptor [8]) | SMILES
15800 nM | 776 nM | inactive | 20.4 nM | – | – | – | – | COc1ccc(CN(CCN2CCN(C(=O)c3cc4cc(Cl)ccc4[nH]3)CC2)c2ccccn2)cc1
6760 nM | 100 nM | inactive | 7.59 nM | – | – | – | – | COc1ccc(CN(CCN(C)CCN2CCN(C(=O)c3cc4cc(Cl)ccc4[nH]3)CC2)c2ccccn2)cc1
27500 nM | 457 nM | inactive | 8.51 nM | – | – | – | – | COc1ccc(CN(CCN[C@H]2CCN(C(=O)c3cc4ccccc4[nH]3)C2)c2ccccn2)cc1
22400 nM | 603 nM | inactive | 7.24 nM | – | – | – | – | COc1ccc(CN(CCN2CCN(C(=O)c3nc4ccccc4[nH]3)CC2)c2ccccn2)cc1
5890 nM | 170 nM | inactive | 10.7 nM | 88% | 105000 nM | – | – | COc1ccc(CN(CCN2CCN(C(=O)c3cc4ccccc4[nH]3)CC2)c2ccccn2)cc1
10500 nM | 5.5 nM | – | – | – | – | – | – | O=C(c1cc2ccccc2[nH]1)N1CCN(CCN2CCC(Nc3nc4ccccc4n3Cc3ccc(F)cc3)CC2)CC1
14100 nM | 214 nM | inactive | 12.6 nM | – | – | – | – | COc1ccc(CN(CCN(C)CC(C)Nc2ccc3[nH]c(C(=O)N4CCN(C)CC4)cc3c2)c2ccccn2)cc1 (racemic)
8910 nM | 7.08 nM | inactive | 4.9 nM | – | – | < -1% | > 100000 nM | COc1ccc(CN(CCN(C)CCN2CCN(C(=O)c3cc4ccccc4[nH]3)CC2)c2ccccn2)cc1
288 nM | – | – | – | – | – | – | – | CN1CCN(C(=O)c2nc3ccccc3[nH]2)CC1

SMILES | Ki (Histamine H4 receptor [1]) | Ki (Histamine H1 receptor [2]) | inhibition [3] | Kb (Histamine H1 receptor [4]) | Emax (Histamine H4 receptor [5]) | EC50 (Histamine H4 receptor [6]) | Emax (Histamine H4 receptor [7]) | EC50 (Histamine H4 receptor [8])
O=C(c1cc2ccccc2[nH]1)N1CCN(CCOC(c2ccccc2)c2ccccc2)CC1 | 17800 nM | 224 nM | inactive | – | – | – | – | –
COc1ccc(CCN2CCC(Nc3nc4ccccc4n3Cc3ccc(F)cc3)CC2)cc1 [ASTEMIZOLE] | 7940 nM | – | – | – | – | – | – | –
